Screens as filed in PubChem BioAssay.
FN deposit inh = fibronectin deposition inhibition; AH1F fibroblasts, Alexa488-fibronectin deposition fluorescence, overnight; inhibition, % at 12.6 µM; hit rate 0.086% among 350,000;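 active = mean inhibition across replicates of 30% or more, regardless of how many single replicates reach that level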;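 note: positive control wells lacked labelled fibronectin entirely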
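material = AH1F fibroblast monolayer depositing Alexa488-labelled fibronectin into matrix | amount = 10000 AH1F cells/well | buffer or medium = DMEM plus 2% serum, read in PBS | incubation = 1 h cell adhesion before compound, then overnight fibronectin incubation | detection = fluorescence at 485 nm excitation, 525 nm emission | evaluation = percent inhibition as loss of matrix-bound fibronectin fluorescence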
FGF22 binding = binders of recombinant human FGF22 by thermal shift. hit rate 1.5% among 340,000. Q9HCT0. SYPRO orange fluorescence; percent of sucrose octasulfate shift, DMSO zero. activity (Tm shift, normalised), % at 9.99 µM;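 active = mean Tm shift, scaled 0 neutral to 100 positive control, at about 1.3% or above, every replicate too, limit read from the data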
Statin myotox sup = suppressors of simvastatin-induced myotoxicity in C2C12 myotubes; ATP luminescence, 48 h; scaled: DMSO 0, geranylgeraniol control 100; rescue of ATP level, % at 7.49 µM; hit rate 0.78% among 330,000;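 active = mean ATP rescue above about 67%, or every replicate alone reaching that limit, limit read from the data, passing the limit was not always enough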;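 note: myotubes were challenged with 10 µM simvastatin during compound exposure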
E-selectin induc = induces E-selectin expression in human endothelial cells. P16581. HUVEC E-selectin immunofluorescence imaging; normalized: neutral wells 0, TNF-alpha wells 100. activation, % at 7.58 µM. hit rate 0.37% among 260,000. AID 686992;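 active = mean E-selectin-positive cell signal at least 10% of the positive control, reached in at least 60% of replicates, without over 20% cell loss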
Target sequence (P16581 whole entry, looked up): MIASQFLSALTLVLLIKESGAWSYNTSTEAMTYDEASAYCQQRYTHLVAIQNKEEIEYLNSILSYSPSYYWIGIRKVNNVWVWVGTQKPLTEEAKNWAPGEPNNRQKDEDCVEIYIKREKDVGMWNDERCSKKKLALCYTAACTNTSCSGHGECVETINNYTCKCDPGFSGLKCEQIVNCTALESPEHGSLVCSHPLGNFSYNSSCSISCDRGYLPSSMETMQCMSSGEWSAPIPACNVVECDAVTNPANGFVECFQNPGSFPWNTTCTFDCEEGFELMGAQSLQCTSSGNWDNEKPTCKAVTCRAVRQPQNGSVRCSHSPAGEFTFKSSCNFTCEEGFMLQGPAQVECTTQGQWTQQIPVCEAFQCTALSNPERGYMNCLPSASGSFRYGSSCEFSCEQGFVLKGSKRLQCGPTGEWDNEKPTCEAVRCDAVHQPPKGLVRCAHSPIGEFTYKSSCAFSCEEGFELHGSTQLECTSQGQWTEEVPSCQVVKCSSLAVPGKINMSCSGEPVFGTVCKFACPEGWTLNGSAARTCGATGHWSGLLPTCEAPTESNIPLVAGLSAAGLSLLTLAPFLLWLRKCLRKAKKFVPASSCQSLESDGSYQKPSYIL
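Test system: HUVEC | Signal: Immunofluorescence imaging | Read-out: Percent E-selectin-positive cells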
SIRT5 inh = inhibitors of human sirtuin-5 desuccinylase | Q9NXA8 | Purified SirT5, succinyl-peptide AMC, trypsin-coupled fluorescence | inhibition, % at 15 µM | hit rate 1.1% among 330,000; in the data active = inhibition above about 15%
rRNA inh HTS = inhibits bacterial ribosomal RNA function over humanized ribosomes | E. coli WT GFP vs humanized-ribosome RFP mutants, fluorescence, 24 h; active compounds read low; DMSO median 0, no signal -100 | GFP signal change (wild-type ribosome), % (test concentration not listed) | hit rate 1.6% among 350,000;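 active = significant combined selectivity score with lowered wild-type GFP, culture density cut under 30%, mutant RFP and density less affected; inactive = any of these conditions unmet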
* marks the source's active call; other numbers are inactive results; / = not tested or not shown. Shown are actives, neighbours in structure and some others; about 4% of the full set was active somewhere.

SMILES | FN deposit inh | FGF22 binding | Statin myotox sup | E-selectin induc | SIRT5 inh | rRNA inh HTS
COc1cc(OC)cc(C(=O)NC(C)c2ccc(Br)cc2)c1 (centres undefined) | -7 | 0 | 17 | 0 | 0 | 16
COc1cc([N+](=O)[O-])ccc1NC(=O)CCCOc1ccccc1 | 7 | / | 4 | / | / | /
O=C1CCCc2c1ccc1ccccc21 | -1 | 0 | 6 | 0 | -10 | -10
COc1ccc(OC)c(NC(=O)Nc2ccc(O)c3ccccc23)c1 | 25 | 0 | 35 | 0 | -2 | /
C[C@@H]1CN([C@H](C)CO)C(=O)c2cc(NC(=O)Cn3cnnn3)ccc2O[C@H]1CN(C)Cc1ccc(Oc2ccccc2)cc1 | / | 0 | 13 | 7 | -1 | 0
Cc1noc(C)c1NC(=O)Nc1ccc2c(c1)C(=O)N(C)[C@@H]1CC[C@H](CC(=O)NCc3ccc(Cl)cc3)O[C@H]1CO2 | -6 | 0 | 3 | 0 | -2 | 0
C[C@@H]1CN([C@H](C)CO)C(=O)c2cc(NC(=O)Nc3ccc4c(c3)OCO4)ccc2O[C@@H](C)CCCCO[C@H]1CN(C)C(=O)Cc1ccccc1 | / | 0 | / | 2 | 0 | 2
C[C@H](CO)N1C[C@H](C)[C@H](CN(C)C(=O)Nc2ccc(F)cc2)Oc2cc(/C=C/c3ccccc3)ccc2S1(=O)=O | / | -1 | -58 | / | 21* | /
COc1ccc2c3c(n(C)c2c1)[C@H](CO)NCC31CCN(C(=O)c2ccccc2)CC1 | / | / | / | / | / | 5
Cc1ccc(/C=N/NC(=O)c2cc(-c3cccnc3)nc3ccccc23)cc1 | 13 | 43* | / | 1 | -1 | 25
CCC(=O)N(C)C[C@@H]1Oc2cc(-c3ccc(C)cc3)ccc2S(=O)(=O)N([C@@H](C)CO)C[C@H]1C | 5 | 0 | -13 | 1 | -5 | -4
COc1ccc2[nH]cc(CCNC(=O)Cn3cc(C)c(=O)[nH]c3=O)c2c1 | 5 | 43* | -8 | 0 | / | 12
Cn1nc(-c2ccccc2)cc1NC(=O)Nc1ccc(C(C)(C)C)cc1 | -1 | 0 | / | / | -1 | -33
CCOC(=O)c1cnc(SSc2ncc(C(=O)OCC)c(N)n2)nc1N | 0 | 0 | 13 | / | / | 13
Cc1ccc(S(=O)(=O)Nc2cccc3c2O[C@@H](CN(C)C(=O)Nc2cccc4ccccc24)[C@H](C)CN([C@@H](C)CO)C3=O)cc1 | / | / | 30 | 1 | / | 0
O=C(O)Cc1c[nH]c2ccccc12 | / | 0 | 0 | / | / | /
C[C@@H]1CN([C@H](C)CO)C(=O)c2cc(NS(=O)(=O)c3ccc(F)cc3)ccc2O[C@@H]1CN(C)C | -3 | 0 | -16 | 0 | -3 | 0
Cc1cccc(NC(=O)CCCCCN2C(=O)c3ccccc3C2=O)n1 | / | / | 92* | / | / | /
O=C(CSc1nc2ccccc2[nH]1)NCc1ccc(F)cc1 | 0 | 43* | -4 | 0 | 0 | -18
COCC#Cc1cnc2c(c1)C(=O)N([C@@H](C)CO)C[C@@H](C)[C@H](CN(C)C(=O)c1cccnc1)O2 | -14 | 0 | 16 | 0 | 16* | 1
CCC(=O)c1ccc(OCC(=O)O)c(OC)c1 | -4 | 0 | 18 | 0 | -2 | 15
CCC(C)NCCOc1ccc(C(C)(C)c2ccccc2)cc1 (centres undefined) | -5 | 0 | -9 | 4 | -4 | -53*
OC(COC(c1ccc(F)cc1)c1ccc(F)cc1)CN1CCCC(C(F)(F)F)C1 (centres undefined) | -5 | 0 | 0 | 0 | -21 | -23*
COc1cc(O)c2c(c1)oc(=O)c1c3cc(O)c(O)cc3oc21 | / | 0 | / | / | 23* | /
CC(C)NC(=O)N1[C@H](C#N)[C@@H](c2ccc(-c3ccc(F)cc3)cc2)[C@@H]1CO | 5 | 0 | 76* | 0 | -2 | -4
SMILES | FN deposit inh | FGF22 binding | Statin myotox sup | E-selectin induc | SIRT5 inh | rRNA inh HTS
COCCN=c1scc(-c2cccs2)n1/N=C/c1ccc(O)c(O)c1O | 7 | 89* | / | / | 2 | 6
NS(=O)(=O)c1ccc(NC(=O)COC(=O)CCc2ccc(S(=O)(=O)N3CCOCC3)cc2)cc1 | 4 | 0 | -5 | / | -2 | 14
CN1[C@H](C(=O)NCc2ccncc2)[C@@H](CO)[C@@H]2Cn3c(ccc(-c4ccccc4F)c3=O)[C@@H]21 | / | 0 | 1 | 0 | 2 | 2
CC(=O)n1cc([C@@H]2C=C(C(=O)N3CCN(Cc4ccccc4)CC3)O[C@H](OCc3ccc(CO)cc3)C2)c2ccccc21 | 4 | 0 | 86* | 0 | 4 | -4
COc1ccc(-c2nc(C#N)c(N3CCCCCC3)o2)cc1OC | / | 0 | / | / | -54 | -23*
CC(=O)Nc1ccc(NC(=O)c2ccccc2CCc2ccccc2)cc1 | -9 | 44* | / | 5 | -5 | 18
CN(CC(=O)Nc1ccccc1C(F)(F)F)Cc1c(O)ccc2ccccc12 | -5 | 0 | 21 | 26 | -14 | -27*
O=C(C[C@H]1CC[C@H](NC(=O)Nc2ccc(C(F)(F)F)cc2)[C@H](CO)O1)NCc1cccc(F)c1 | -16 | 0 | -1 | 0 | 3 | -8
CCOC(=O)c1cc(-c2ccccc2)nn1CC1CC(c2cccnc2)=NO1 (centres undefined) | 2 | 0 | / | 0 | / | -1
NC(=O)c1ccsc1NC(=O)c1ccc(N2CCCC2=O)cc1 | / | 43* | / | / | / | 0
O=C(COC(=O)c1cc(Cl)ccc1[N+](=O)[O-])NC1CC1 | 8 | 0 | -4 | / | 16* | 0
CCOC(=O)c1c(C)c(C(=O)Nc2ccc(N(C)C)cc2)c(C)n1CC | / | 0 | -21 | / | -1 | -16*
Cc1noc(C)c1NC(=O)N(C)C[C@H]1OCCCC[C@@H](C)Oc2ccc(NC(=O)CCC(F)(F)F)cc2C(=O)N([C@@H](C)CO)C[C@@H]1C | / | 1 | / | 0 | -2 | 0
CCn1c(C)nc2cc(C(=O)NNC(=S)Nc3ccccc3OC)ccc21 | 0 | 0 | / | / | 4 | -20*
COCCN(C(=O)COC(=O)c1cc2c(s1)CCC2)c1c(N)n(Cc2ccccc2)c(=O)[nH]c1=O | / | 0 | 4 | 1 | 15* | -6
